Experimental data taken from ChEMBL document CHEMBL1122652, “Intensely potent morpholinyl anthracyclines” (J Med Chem, 1984).
Activity calls are given as the source filed them.

Legend:
Nucleic Acid [1] = test: Inhibition of [3H]thymidine incorporation into proliferating L1210 cells.; assay type: functional, cell-based; conditions: Mus musculus
In short: (§1)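 Actively growing L1210 cells in culture were exposed to drug, which was first dissolved in Me2SO and diluted to 1% Me2SO final. Incorporation of [3H]thymidine into DNA or [3H]uridine into RNA was measured. ED50 is the drug concentration giving 50% inhibition.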

Calf thymus DNA [2] = test: Change in thermal denaturation temperature of calf thymus DNA; assay type: nucleic-acid assay; conditions: Bos taurus
In short: (§2)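 Calf thymus DNA with drug at 5.2 X 10^-6 M in 0.01 M phosphate buffer pH 7 containing EDTA and 5% Me2SO. ΔTm is the thermal denaturation temperature of the DNA–drug complex minus that of DNA alone. Values <1 count as insignificant binding.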

Mus musculus [3] = test: Antitumor activity against mice baering P388 leukemia (10e6 cells) implanted ip on day 0, after treatment with three ip doses (8 mg/kg) on day 5,9,13 when tumor became systemic.; assay type: functional
Nucleic Acid [4] = test: Inhibition of [3H]uridine incorporation into proliferating L1210 cells.; assay type: functional, cell-based; conditions: Mus musculus; in short: as §1
[5] = Partition coefficient (log P) was the log of ratio of concentration in octanol / water partitioned concentration in phosphate buffer at pH 7.4.; assay type: physicochemical
Mus musculus [6] = test: Antitumor activity against mice baering P388 leukemia (10e6 cells) implanted ip on day 0, after treatment with single ip dose 0.05 mg/kg on day 1.; assay type: functional; conditions: route intraperitoneal
In short: (§3)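 Mice implanted ip with 10^6 P388 leukemia cells on day 0, then dosed ip either once on day 1 or on days 5, 9 and 13 once the tumour was systemic. Efficacy is T/C, the mean survival time of treated over control mice, expressed as %. T/C > 120% counts as active. The optimum dose is reported.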

Calf thymus DNA [7] = test: (§4) Effect on thermal denaturation temperature (delta Tm) of helical DNA; assay type: nucleic-acid assay; conditions: Bos taurus
In short: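 ΔTm was taken as the Tm of the drug–calf thymus DNA complex minus the Tm of DNA alone. Drug was at 5.2 × 10^-6 M in 0.01 M phosphate buffer (pH 7) containing EDTA and 5% Me2SO. Values below 1 were considered insignificant binding.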

Calf thymus DNA [8] = test: as §4; assay type: functional; conditions: Bos taurus; in short: as §2
Mus musculus [9] = test: Antitumor activity (treated/control) against mice bearing B16 melanoma implanted ip on day 0, after treatment with 3 ip doses 0.0063 mg/kg on day 1,5,9 when tumor had become systemic.; assay type: functional; conditions: route intraperitoneal
In short: (§5)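 Mice tumour-implanted on day 0 as in the P388 ip screen. Dosing was iv for P388 (day 1), po for P388 (days 1, 5, 9), and ip for L1210 (day 1) and for B16 melanoma (days 1, 5, 9). Efficacy is T/C % of mean survival time of treated over control mice, at the optimum dose.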

Mus musculus [10] = test: Antitumor activity (treated/control) against mice bearing L1210 leukemia implanted ip on day 0, after treatment with single ip dose 0.025 mg/kg on day 1.; assay type: functional; conditions: route intraperitoneal; in short: as §5
Mus musculus [11] = test: Antitumor activity (treated/control) against mice bearing P388 leukemia implanted ip on day 0, after treatment with single iv dose 0.05 mg/kg on day 1.; assay type: functional; in short: as §5
Mus musculus [12] = test: Antitumor activity (treated/control) against mice bearing P388 leukemia implanted ip on day 0, after treatment with three po doses 0.1 mg/kg on days1,5,9 when the tumor had become systemic; assay type: functional; in short: as §5
Mus musculus [13] = test: Antitumor activity against mice baering P388 leukemia (10e6 cells) implanted ip on day 0, after treatment with single ip dose 4.0 mg/kg on day 1.; assay type: functional; conditions: route intraperitoneal; in short: as §3
Mus musculus [14] = test: Antitumor activity against mice baering P388 leukemia (10e6 cells) implanted ip on day 0, after treatment with single ip dose 0.25 mg/kg on day 1.; assay type: functional; conditions: route intraperitoneal; in short: as §3
Mus musculus [15] = test: Antitumor activity against mice bearing B16 melanoma implanted ip on day 0, after treatment with three ip doses 10 mg/kg on day 1,5,9 when tumor had become systemic.; assay type: functional; conditions: route intraperitoneal
Mus musculus [16] = test: Antitumor activity against mice bearing L1210 leukemia implanted ip on day 0, after treatment with single ip dose 10 mg/kg on day 1.; assay type: functional; conditions: route intraperitoneal
Mus musculus [17] = test: Antitumor activity against mice bearing P388 leukemia implanted ip on day 0, after treatment with single iv dose 10 mg/kg on day 1.; assay type: functional
Mus musculus [18] = test: Antitumor activity against mice bearing P388 leukemia implanted ip on day 0, after treatment with three po doses on day 1,5,9 when the tumor had become systemic; Inactive; assay type: functional, organism-based
Mus musculus [19] = test: Antitumor activity against mice baering P388 leukemia (10e6 cells) implanted ip on day 0, after treatment with single ip dose 7.5 mg/kg on day 1.; assay type: functional; conditions: route intraperitoneal
Mus musculus [20] = test: Antitumor activity against mice baering P388 leukemia (10e6 cells) implanted ip on day 0, after treatment with single ip dose 0.4 mg/kg on day 1.; assay type: functional; conditions: route intraperitoneal
Mus musculus [21] = test: Antitumor activity against mice baering P388 leukemia (10e6 cells) implanted ip on day 0, after treatment with three ip doses (0.5 mg/kg) on day 5,9,13 when tumor became systemic.; assay type: functional
Mus musculus [22] = test: Antitumor activity against mice baering P388 leukemia (10e6 cells) implanted ip on day 0, after treatment with three ip doses (50 mg/kg) on day 5,9,13 when tumor became systemic.; assay type: functional; in short: as §3
Mus musculus [23] = test: Antitumor activity against mice baering P388 leukemia (10e6 cells) implanted ip on day 0, after treatment with three ip doses (0.2 mg/kg) on day 5,9,13 when tumor became systemic.; assay type: functional; in short: as §3

Structure (SMILES) | ED50 (Nucleic Acid [1]) | ΔTm (Calf thymus DNA [2]) | ED50 (Nucleic Acid [4]) | logD [5] | other results
COc1cccc2c1C(=O)c1c(O)c3c(c(O)c1C2=O)C[C@@](O)(C(C)=O)C[C@@H]3O[C@H]1C[C@H](N)[C@H](O)[C@H](C)O1.Cl [DAUNORUBICIN HYDROCHLORIDE] | 660 nM | 10.5 °C | 330 nM | 0.66 | T/C (Mus musculus [3]): 130%
COc1cccc2c1C(=O)c1c(O)c3c(c(O)c1C2=O)C[C@@](O)(C(=O)CO)CC3OC1CC(N2CCOCC2)C(O)C(C)O1.Cl (stereo not given in full) | 710 nM | 9.6 °C | 170 nM | 1.73 | T/C (Mus musculus [6]): 182%
COc1cccc2c1C(=N)c1c(O)c3c(c(O)c1C2=O)C[C@@](O)(C(O)CO)CC3OC1CC(N2CCOCC2C#N)C(O)C(C)O1 (stereo not given in full) | 580 nM |  | 75 nM |  | ΔTm (Calf thymus DNA [7]): 0.8 °C
COc1cccc2c1C(=O)c1c(O)c3c(c(O)c1C2=O)C[C@@](O)(C(=O)CO)CC3OC1CC(N2CCOCC2C#N)C(O)C(C)O1 (stereo not given in full) | 3 nM |  | 0.53 nM |  | ΔTm (Calf thymus DNA [8]): 8.7 °C; T/C (Mus musculus [9]): >148%; T/C (Mus musculus [10]): 164%; T/C (Mus musculus [11]): 152%; T/C (Mus musculus [12]): >158%
COc1cccc2c1C(=N)c1c(O)c3c(c(O)c1C2=O)C[C@@](O)(C(=O)CO)CC3OC1CC(N2CCOCC2)C(O)C(C)O1.Cl (stereo not given in full) | 2600 nM | 4.3 °C | 1300 nM | 1.8 | T/C (Mus musculus [13]): >215%
COc1cccc2c1C(=O)c1c(O)c3c(c(O)c1C2=O)C[C@@](O)(C(C)=O)CC3OC1CC(N2CCOCC2)C(O)C(C)O1.Cl (stereo not given in full) | 760 nM | 6.6 °C | 100 nM | 2.31 | T/C (Mus musculus [14]): 155%
COc1cccc2c1C(=O)c1c(O)c3c(c(O)c1C2=O)C[C@@](O)(C(=O)CO)C[C@@H]3O[C@H]1C[C@H](N)[C@H](O)[C@H](C)O1.Cl [DOXORUBICIN HYDROCHLORIDE] | 1600 nM | 12.8 °C | 580 nM |  | T/C (Mus musculus [15]): 278%; T/C (Mus musculus [16]): 185%; T/C (Mus musculus [17]): 178%; T/C (Mus musculus [18]): inactive; T/C (Mus musculus [19]): 252%; T/C (Mus musculus [3]): 160%
COc1cccc2c1C(=O)c1c(O)c3c(c(O)c1C2=O)C[C@@](O)(C(O)CO)CC3OC1CC(N2CCOCC2)C(O)C(C)O1.Cl (stereo not given in full) | 7500 nM | 3.9 °C | 3300 nM |  | T/C (Mus musculus [20]): >145%
COc1cccc2c1C(=N)c1c(O)c3c(c(O)c1C2=O)C[C@@](O)(C(=O)CO)CC3OC1CC(N2CCOCC2C#N)C(O)C(C)O1 (stereo not given in full) | 31 nM |  | 4.7 nM | 1.97 | ΔTm (Calf thymus DNA [7]): 3.2 °C; T/C (Mus musculus [21]): 157%
COc1cccc2c1C(=O)c1c(O)c3c(c(O)c1C2=O)C[C@@](O)(C(C)=O)CC3OC1CC(N2CCOCC2C#N)C(O)C(C)O1 (stereo not given in full) | 12 nM | 6.3 °C | 2 nM |  | T/C (Mus musculus [14]): 175%
COc1cccc2c1C(=O)c1c(O)c3c(c(O)c1C2=O)C[C@@](O)(C(C)O)CC3OC1CC(N2CCOCC2C#N)C(O)C(C)O1 (stereo not given in full) | 19 nM | 4.2 °C | 2 nM |  | 
COc1cccc2c1C(=N)c1c(O)c3c(c(O)c1C2=O)C[C@@](O)(C(O)CO)CC3OC1CC(N2CCOCC2)C(O)C(C)O1.Cl (stereo not given in full) | > 100000 nM | 1.6 °C | 24000 nM | 1.43 | T/C (Mus musculus [22]): >161%
COc1cccc2c1C(=O)c1c(O)c3c(c(O)c1C2=O)C[C@@](O)(C(O)CO)CC3OC1CC(N2CCOCC2C#N)C(O)C(C)O1 (stereo not given in full) | 21 nM | 4.5 °C | 3 nM | 1.56 | T/C (Mus musculus [6]): 183%; T/C (Mus musculus [23]): 150%
COc1cccc2c1C(=O)c1c(O)c3c(c(O)c1C2=O)C[C@@](O)(C(C)O)CC3OC1CC(N2CCOCC2)C(O)C(C)O1 (stereo not given in full) | 2200 nM | 4.1 °C | 530 nM | 2.03 | 
